Measured values: ChEMBL document CHEMBL1157562, “Piperazinyl glutamate pyridines as potent orally bioavailable P2Y12 antagonists for inhibition of platelet aggregation” (J Med Chem, 2010)

Assays:
[1] = system: Platelet; assay: Relative potency, ratio of IC50 for drug to IC50 for AZD-6140 for platelet aggregation in human platelet rich plasma; assay type: functional
[2] = Clearance in Sprague-Dawley rat at 2 mg/kg, iv and 5 mg/kg, po; assay type: ADME, organism-based; details: in vivo
In short: (§1)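 Rats received 2 mg/kg iv infusion or 5 mg/kg po, in 50% PEG400/40% PBS/10% ethanol.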

[3] = Volume of distribution at steady state in Sprague-Dawley rat at 2 mg/kg, iv and 5 mg/kg, po; assay type: ADME, organism-based; details: in vivo, read-out: Vdss; in short: as §1
[4] = Antiplatelet aggregation activity against adenosine diphosphate-induced human platelet rich plasma assessed as inhibition of platelet aggregation by turbidimetric method; assay type: functional; details: Homo sapiens, Platelet, Plasma
In short: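 Human PRP, prepared by two-step centrifugation and adjusted to 330 000 platelets/μL with PPP. Compound was preincubated 5 min at 37 °C in 0.5% DMSO, then 20 μM ADP was added. OD626 was read kinetically for 15 min at 37 °C with mixing between reads.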

[5] = biological target: P2Y purinoceptor 12 (Homo sapiens, UniProt Q9H244); assay: Displacement of [33P]ADP from human recombinant P2Y12 receptor expressed in CHO cells; assay type: cell-based
In short: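 Washed membranes from CHO cells expressing synthetic human P2Y12, incubated 1 h at room temperature with 0.2 nM 33P-MeSADP in 50 mM Tris/100 mM NaCl/1 mM EDTA. Compound was tested as a 7-point 3-fold series in triplicate. Nonspecific binding was defined with 300 nM 2-MeSADP, followed by filtration.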

[6] = Half life in Sprague-Dawley rat at 2 mg/kg, iv and 5 mg/kg, po; assay type: ADME, organism-based; details: in vivo; in short: as §1

P2Y purinoceptor 12, sequence (Q9H244 whole entry): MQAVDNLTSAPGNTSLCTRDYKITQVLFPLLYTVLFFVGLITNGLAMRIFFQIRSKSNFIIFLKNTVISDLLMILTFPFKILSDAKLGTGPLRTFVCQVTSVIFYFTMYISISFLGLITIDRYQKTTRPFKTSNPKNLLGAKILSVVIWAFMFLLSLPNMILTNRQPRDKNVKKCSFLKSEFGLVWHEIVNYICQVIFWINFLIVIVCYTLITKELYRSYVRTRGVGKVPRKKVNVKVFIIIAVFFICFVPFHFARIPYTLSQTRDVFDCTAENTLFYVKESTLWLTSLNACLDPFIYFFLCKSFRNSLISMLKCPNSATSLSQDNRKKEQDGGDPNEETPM

CCCCCOC(=O)N1CCN(C(=O)[C@H](CCC(=O)O)NC(=O)c2cc(C(=O)N3CCC(N(C)C)CC3)cc(-c3ccccc3)n2)CC1
Ratio IC50 [1]: 1
clearance [2]: 37 mL/min/kg
Vd [3]: 0.77 L/kg
IC50 [4]: 580 nM
Ki [5]: 5.4 nM
half-life [6]: 12 min

CCOC(=O)N1CCN(C(=O)[C@H](CCC(=O)O)NC(=O)c2cc(N3CCOCC3)cc(-c3ccccc3)n2)CC1
Ratio IC50 [1]: 22
clearance [2]: 58 mL/min/kg
Vd [3]: 3.4 L/kg
IC50 [4]: 25000 nM
Ki [5]: 39 nM
half-life [6]: 42 min

CCCCCOC(=O)N1CCN(C(=O)[C@H](CCC(=O)O)NC(=O)c2cc(OC(=O)N(C)CC3CCOCC3)cc(-c3ccccc3)n2)CC1
Ratio IC50 [1]: 0.82
clearance [2]: 109 mL/min/kg
Vd [3]: 8.6 L/kg
IC50 [4]: 470 nM
Ki [5]: 45 nM
half-life [6]: 78 min

CCCCCOC(=O)N1CCN(C(=O)[C@H](CCC(=O)O)NC(=O)c2cc(N3CCC(CN(C)C)CC3)cc(-c3ccccc3)n2)CC1
Ratio IC50 [1]: 1.3
clearance [2]: 92 mL/min/kg
Vd [3]: 2.1 L/kg
half-life [6]: 18 min

CCCCCOC(=O)N1CCN(C(=O)[C@H](CCC(=O)O)NC(=O)c2cc(OC3CCN(C(C)=O)CC3)cc(-c3ccccc3)n2)CC1
Ratio IC50 [1]: 1.8
clearance [2]: 36 mL/min/kg
Vd [3]: 0.58 L/kg
IC50 [4]: 1800 nM
Ki [5]: 3.6 nM
half-life [6]: 12 min

CCOC(=O)N1CCN(C(=O)[C@H](CCC(=O)O)NC(=O)c2cc(N3CCCCC3)cc(-c3ccccc3)n2)CC1
Ratio IC50 [1]: 34
clearance [2]: 34 mL/min/kg
Vd [3]: 1.3 L/kg
IC50 [4]: 29000 nM
Ki [5]: 112 nM
half-life [6]: 24 min

CCCCCOC(=O)N1CCN(C(=O)[C@H](CCC(=O)O)NC(=O)c2cc(OCC3CCN(C)CC3)cc(-c3ccccc3)n2)CC1
Ratio IC50 [1]: 0.62
clearance [2]: 130 mL/min/kg
Vd [3]: 6.9 L/kg
IC50 [4]: 330 nM
Ki [5]: 5.3 nM
half-life [6]: 36 min

CCCCCOC(=O)N1CCN(C(=O)[C@H](CCC(=O)O)NC(=O)c2cc(N3CCC(N(C)C)CC3)cc(-c3ccccc3)n2)CC1
Ratio IC50 [1]: 2.1
clearance [2]: 81 mL/min/kg
Vd [3]: 2.3 L/kg
IC50 [4]: 1800 nM
Ki [5]: 22 nM
half-life [6]: 18 min

CCCCCOC(=O)N1CCN(C(=O)[C@H](CCC(=O)O)NC(=O)c2cc(CCCNCC(C)C)cc(-c3ccccc3)n2)CC1
Ratio IC50 [1]: 1.5
clearance [2]: 112 mL/min/kg
Vd [3]: 5.6 L/kg
IC50 [4]: 1000 nM
Ki [5]: 12 nM
half-life [6]: 36 min

CCCCCOC(=O)N1CCN(C(=O)[C@H](CCC(=O)O)NC(=O)c2cc(C(=O)N3CCOCC3)cc(-c3ccccc3)n2)CC1
Ratio IC50 [1]: 1
clearance [2]: 51 mL/min/kg
Vd [3]: 1.1 L/kg
IC50 [4]: 710 nM
Ki [5]: 4.4 nM
half-life [6]: 14.4 min

CCCCCOC(=O)N1CCN(C(=O)[C@H](CCC(=O)O)NC(=O)c2cc(OCC3CCNCC3)cc(-c3ccccc3)n2)CC1
Ratio IC50 [1]: 0.82
clearance [2]: 62 mL/min/kg
Vd [3]: 1.3 L/kg
IC50 [4]: 820 nM
Ki [5]: 4.5 nM
half-life [6]: 12 min

CCCCCOC(=O)N1CCN(C(=O)[C@H](CCC(=O)O)NC(=O)c2cc(CCCN(C)C)cc(-c3ccccc3)n2)CC1
Ratio IC50 [1]: 1.3
clearance [2]: 38 mL/min/kg
Vd [3]: 3.2 L/kg
IC50 [4]: 1300 nM
Ki [5]: 1 nM
half-life [6]: 60 min

CCCCCOC(=O)N1CCN(C(=O)[C@H](CCC(=O)O)NC(=O)c2cc(OC3CCN(CCOC)CC3)cc(-c3ccccc3)n2)CC1
Ratio IC50 [1]: 1.7
clearance [2]: 94 mL/min/kg
Vd [3]: 5.2 L/kg
IC50 [4]: 1700 nM
Ki [5]: 9.9 nM
half-life [6]: 38.4 min

CCCCCOC(=O)N1CCN(C(=O)[C@H](CCC(=O)O)NC(=O)c2cc(CCC(=O)N(C)C)cc(-c3ccccc3)n2)CC1
Ratio IC50 [1]: 2.7
IC50 [4]: 2900 nM
Ki [5]: 2.1 nM

CCCCCOC(=O)N1CCN(C(=O)[C@H](CCC(=O)O)NC(=O)c2cc(OCC)cc(-c3ccccc3)n2)CC1
Ratio IC50 [1]: 23
IC50 [4]: 17000 nM
Ki [5]: 7.9 nM

CCCCCOC(=O)N1CCN(C(=O)[C@H](CCC(=O)O)NC(=O)c2cc(C(=O)N(C)CCCOC)cc(-c3ccccc3)n2)CC1
Ratio IC50 [1]: 1.4
IC50 [4]: 630 nM
Ki [5]: 2.6 nM

CCCCCOC(=O)N1CCN(C(=O)[C@H](CCC(=O)O)NC(=O)c2cc(C(=O)NC3CCOCC3)cc(-c3ccccc3)n2)CC1
Ratio IC50 [1]: 10
IC50 [4]: 5600 nM
Ki [5]: 4.6 nM

CCCCCOC(=O)N1CCN(C(=O)[C@H](CCC(=O)O)NC(=O)c2cc(N3CCC(OC)CC3)cc(-c3ccccc3)n2)CC1
Ratio IC50 [1]: 3
IC50 [4]: 3900 nM
Ki [5]: 15 nM

CCCCCOC(=O)N1CCN(C(=O)[C@H](CCC(=O)O)NC(=O)c2cc(NC(=O)N3CCC(COC)CC3)cc(-c3ccccc3)n2)CC1
Ratio IC50 [1]: 5.2
IC50 [4]: 4500 nM
Ki [5]: 43 nM

CCCCCOC(=O)N1CCN(C(=O)[C@H](CCC(=O)O)NC(=O)c2cc(NC(=O)CN(C)C)cc(-c3ccccc3)n2)CC1
Ratio IC50 [1]: 6.4
IC50 [4]: 5600 nM
Ki [5]: 4.1 nM

CCCCCCOC(=O)N1CCN(C(=O)[C@H](CCC(=O)O)NC(=O)c2cc(NCCOC)cc(-c3ccccc3)n2)CC1
Ratio IC50 [1]: 9.6
IC50 [4]: 7300 nM
Ki [5]: 11 nM

CCCOc1cc(C(=O)N[C@@H](CCC(=O)O)C(=O)N2CCN(C(=O)OCC)CC2)nc(-c2ccccc2)c1
Ratio IC50 [1]: 46
IC50 [4]: 36000 nM
Ki [5]: 120 nM

CCCCCOC(=O)N1CCN(C(=O)[C@H](CCC(=O)O)NC(=O)c2cc(OC3CCN(C(=O)OCC)CC3)cc(-c3ccccc3)n2)CC1
Ratio IC50 [1]: 8.1
IC50 [4]: 8200 nM
Ki [5]: 6.5 nM

CCCCCCOC(=O)N1CCN(C(=O)[C@H](CCC(=O)O)NC(=O)c2cc(OCCOC)cc(-c3ccccc3)n2)CC1
Ratio IC50 [1]: 7.1
IC50 [4]: 8300 nM
Ki [5]: 14 nM

CCCCOC(=O)N1CCN(C(=O)[C@H](CCC(=O)O)NC(=O)c2cc(OC3CCN(CCOC)CC3)cc(-c3ccccc3)n2)CC1
Ratio IC50 [1]: 1.1
IC50 [4]: 1200 nM
Ki [5]: 9.4 nM

CCCCCOC(=O)N1CCN(C(=O)[C@H](CCC(=O)O)NC(=O)c2cc(N3CCC(N4CCOCC4)CC3)cc(-c3ccccc3)n2)CC1
Ratio IC50 [1]: 0.95
IC50 [4]: 2000 nM
Ki [5]: 10 nM

CCCCCOC(=O)N1CCN(C(=O)[C@H](CCC(=O)O)NC(=O)c2cc(OCC3CCN(C(=O)OCC)CC3)cc(-c3ccccc3)n2)CC1
Ratio IC50 [1]: 5.1
IC50 [4]: 7400 nM
Ki [5]: 1.3 nM

CCCCOC(=O)N1CCN(C(=O)[C@H](CCC(=O)O)NC(=O)c2cc(OC3CCN(C(=O)C(F)(F)F)CC3)cc(-c3ccccc3)n2)CC1
Ratio IC50 [1]: 3.4
IC50 [4]: 2100 nM
Ki [5]: 12 nM

CCCCCOC(=O)N1CCN(C(=O)[C@H](CCC(=O)O)NC(=O)c2cc(OC(=O)N(C)C3CCOC3)cc(-c3ccccc3)n2)CC1 (stereo partly specified)
Ratio IC50 [1]: 0.59
IC50 [4]: 470 nM
Ki [5]: 2.3 nM

CCCCOC(=O)N1CCN(C(=O)[C@H](CCC(=O)O)NC(=O)c2cc(OCC3CCCCN3)cc(-c3ccccc3)n2)CC1 (stereo partly specified)
Ratio IC50 [1]: 2
IC50 [4]: 1800 nM
Ki [5]: 11 nM

CCCCOC(=O)N1CCN(C(=O)[C@H](CCC(=O)O)NC(=O)c2cc(OCC3CCNCC3)cc(-c3ccccc3)n2)CC1
Ratio IC50 [1]: 0.37
IC50 [4]: 210 nM
Ki [5]: 4.2 nM

CCCCCOC(=O)N1CCN(C(=O)[C@H](CCC(=O)O)NC(=O)c2cc(C(=O)NCCC)cc(-c3ccccc3)n2)CC1
Ratio IC50 [1]: 20
IC50 [4]: 12000 nM
Ki [5]: 11 nM

CCCCOC(=O)N1CCN(C(=O)[C@H](CCC(=O)O)NC(=O)c2cc(OCCCC)cc(-c3ccccc3)n2)CC1
Ratio IC50 [1]: 18
IC50 [4]: 27000 nM
Ki [5]: 35 nM
